For 13 molecules, solubility, t1/2 and Activity results are on record in ChEMBL document CHEMBL1140605, “Ester-based precursors to increase the bioavailability of quercetin” (J Med Chem, 2007).

Data set [1] can be described thus: Solubility in Hanks balanced salt solution at 1 mg after 24 hrs. The class given is physicochemical.
Data set [2] in a line: Chemical stability assessed as half life of hydrolysis. The class given is physicochemical. The gist of the method: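 UV-vis spectra (190-500 nm) followed in PBS (20 mM, pH 7.0, ionic strength 0.1 M with KCl)/CH₃CN 1:1 at 25 °C. The reaction was started by adding substrate freshly dissolved in acetonitrile, to a final (3-8) × 10^-5 M. Observed first- and second-step hydrolysis rate constants came from fitting the spectral data to a kinetic equation, and half-life was derived from them.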

A short description of data set [3]: Permeability from apical to basolateral side of dog MDCK2 cell monolayer assessed as intact drug level in basolateral compartment after 6 hrs. Type of data set: ADME, cell-based, Canis lupus familiaris. The following applies: mdck-ii. In a few lines: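 MDCK-2 monolayers were grown in DMEM with 10% FBS, seeded at 5 × 10⁵ cells/cm² on 24-mm Transwell inserts, and used at TER 100-300 Ω·cm² (10-20 days). Apical dosing was formally 30-50 µM compound in HBSS with 0.1% DMSO. After 6 h, basolateral solution was analysed by HPLC-UV at 300/370 nm and quantified against standard curves (quantification limit 0.2 µM).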

A short description of data set [4]: Permeability from apical to basolateral side of dog MDCK1 cell monolayer assessed as intact drug level in basolateral compartment after 6 hrs. Type of data set: ADME, cell-based, Canis lupus familiaris. The following applies: mdck1, 6 h. In a few lines: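 MDCK-1 cells in DMEM with 10% FBS were seeded at 3 × 10⁵ cells/cm² on 24-mm Transwell inserts and used at TER ~10-15 kΩ·cm² (10-20 days). Compound was applied apically at formally 30-50 µM in HBSS with 0.1% DMSO. Basolateral fluid was taken at 6 h and quantified by HPLC-UV (300/370 nm) against standard curves; quantification limit 0.2 µM.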

For data set [5], the system named is Caco-2. Nature of the data set: Permeability from apical to basolateral side of human Caco-2 cell monolayer assessed as intact drug level in basolateral compartment after 6 hrs. The class given is ADME, cell-based. The conditions noted are these: caco-2, 6 h. In a few lines:
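Caco-2 cells were cultured in DMEM with 10% FBS, seeded at 3 × 10⁵ cells/cm² on 24-mm Transwell inserts, and tested at TER 1.5-2 kΩ·cm² (10-20 days). Compound at formally 30-50 µM in HBSS with 0.1% DMSO was placed apically. Basolateral content at 6 h was measured by HPLC-UV (300/370 nm) against standard curves; quantification limit 0.2 µM.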
On the technique in general: Caco-2 cells form a polarised layer with tight junctions and transporters.

Broadly, the solubility is the dissolved amount per volume that the medium holds. On to `CC(=O)Oc1cc(OC(C)=O)c2c(=O)c(OC(C)=O)c(-c3ccc(OC(C)=O)c(OC(=O)[C@@H](C)NC(=O)OC(C)(C)C)c3)oc2c1`, for which the solubility at 24 h in data set [1] is 12 µM.

In the case of `CC(C)(C)OC(=O)N[C@H]1CC[C@@H](C(=O)Oc2cc(-c3oc4cc(O)cc(O)c4c(=O)c3O)ccc2O)CC1`, the t1/2 in data set [2] amounted to 3.31 h.

With `CC(=O)Oc1cc(OC(C)=O)c2c(=O)c(OC(C)=O)c(-c3ccc(OC(C)=O)c(OC(=O)[C@H]4CC[C@@H](NC(=O)OC(C)(C)C)CC4)c3)oc2c1`, the solubility at 24 h in data set [1] turned out to be 0.8 µM.

Take `CC(=O)Oc1cc(OC(C)=O)c2c(=O)c(OC(C)=O)c(-c3ccc(OC(C)=O)c(OC(=O)c4ccc(N)cc4)c3)oc2c1`: the solubility at 24 h in data set [1] was 1 µM.

With `CC(=O)Oc1cc(OC(C)=O)c2c(=O)c(OC(C)=O)c(-c3ccc(OC(C)=O)c(OC(=O)CCCCCNC(=O)OC(C)(C)C)c3)oc2c1`, the solubility at 24 h in data set [1] is 3.9 µM.

In the case of `Nc1ccc(C(=O)Oc2cc(-c3oc4cc(O)cc(O)c4c(=O)c3O)ccc2O)cc1`, the solubility at 24 h in data set [1] worked out at 1.5 µM.

For `CC(C)(C)OC(=O)Nc1ccc(C(=O)Oc2cc(-c3oc4cc(O)cc(O)c4c(=O)c3O)ccc2O)cc1`, the solubility at 24 h in data set [1] was 0.4 µM.

For `CC(=O)Oc1cc(OC(C)=O)c2c(=O)c(OC(C)=O)c(-c3ccc(OC(C)=O)c(OC(C)=O)c3)oc2c1`, the Activity in data set [3] was 0.5%. Also, the solubility at 24 h in data set [1] came to 1.1 µM.

Consider `CC(C)(C)OC(=O)NCCCC(=O)Oc1cc(-c2oc3cc(O)cc(O)c3c(=O)c2O)ccc1O`, for which the t1/2 in data set [2] is 2.08 h.

Take `O=c1c(O)c(-c2ccc(O)c(O)c2)oc2cc(O)cc(O)c12` [QUERCETIN]: the Activity in data set [3] amounted to 2.7%; in data set [4], 0.9%; in data set [5], 1%. Further, the solubility at 24 h in data set [1] is 2.3 µM.

On to `CC(=O)Oc1cc(OC(C)=O)c2c(=O)c(OC(C)=O)c(-c3ccc(OC(C)=O)c(OC(=O)c4ccc(NC(=O)OC(C)(C)C)cc4)c3)oc2c1`, for which, in data set [1], the solubility at 24 h came out at 0.4 µM.

As for `CC(=O)Oc1cc(OC(C)=O)c2c(=O)c(OC(C)=O)c(-c3ccc(OC(C)=O)c(OC(=O)CCCNC(=O)OC(C)(C)C)c3)oc2c1`, in data set [1], the solubility at 24 h amounted to 2.5 µM.

Regarding `CC(C)(C)OC(=O)NCCCCCC(=O)Oc1cc(-c2oc3cc(O)cc(O)c3c(=O)c2O)ccc1O`, the t1/2 in data set [2] was determined as 3.67 h.
